According to ChEMBL document CHEMBL1140861, “Short antisense oligonucleotides with novel 2'-4' conformationaly restricted nucleoside analogues show improved potency without increased toxicity in animals” (J Med Chem, 2009):

Tests used:
[1] = species: Mus musculus; assay: Binding affinity to mouse PTEN mRNA assessed as melting temperature
Summary of the method: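 Tm of ASO–RNA duplex, i.e. melting temperature of the ASO hybridised to its complementary RNA.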

[2] = tested on: bEND; assay: Reduction in mouse PTEN mRNA level expressed in mouse bEND cells; format: functional, cell-based
Summary of the method: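 bEND mouse brain endothelial cells transfected with ASO using lipofectin; PTEN mRNA reduction measured over a dose range; IC50 taken from dose-response curves.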

[3] = tested on: Mus musculus; assay: Reduction of PTEN mRNA level in ip dosed BALB/c mouse liver after 72 hrs; format: functional
[4] = tested on: Mus musculus; assay: Hepatotoxicity in BALB/c mouse assessed as increase in liver ALT level at 35 mg/kg, ip after 72 hrs; format: toxicity, organism-based; set-up: dose 35 mg/kg, route intraperitoneal; details: in vivo
Summary of the method: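 Single ip injection of 35 mg/kg ASO into male Balb/c mice, 6 weeks old, n = 4 per group, saline control; sacrificed 72 h after dosing and ALT recorded; ANOVA with Tukey's post hoc test.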

Row | Structure (SMILES) | Tm [1] [°C] | IC50 [2] [nM] | ED50 [3] [mg/kg] | Activity [4]
1 | COC[C@@H]1O[C@H]2[C@H](n3cc(C)c(N)nc3=O)O[C@]1(COP(O)(=S)O[C@H]1[C@H]3O[C@@H](COC)[C@]1(COP(O)(=S)O[C@H]1C[C@H](n4cc(C)c(=O)[nH]c4=O)O[C@@H]1COP(O)(=S)O[C@H]1[C@@H](O)[C@H](n4cnc5c4N=CNC5N)O[C@@H]1COP(O)(=S)O[C@H]1[C@@H](O)[C@H](n4cnc5c(=O)[nH]c(N)nc54)O[C@@H]1COP(O)(=S)O[C@H]1[C@@H](O)[C@H](n4ccc(N)nc4=O)O[C@@H]1COP(O)(=S)O[C@H]1[C@@H](O)[C@H](n4cnc5c(N)ncnc54)O[C@@H]1COP(O)(=S)O[C@H]1[C@@H](O)[C@H](n4ccc(N)nc4=O)O[C@@H]1COP(O)(=S)O[C@H]1[C@@H](O)[C@H](n4cc(C)c(=O)[nH]c4=O)O[C@@H]1COP(O)(=S)O[C@H]1[C@@H](O)[C@H](n4cnc5c(=O)[nH]c(N)nc54)O[C@@H]1COP(O)(=S)O[C@H]1[C@@H](O)[C@H](n4cnc5c(=O)[nH]c(N)nc54)O[C@@H]1COP(O)(=S)O[C@H]1[C@@H](O)[C@H](n4ccc(N)nc4=O)O[C@@H]1COP(O)(=S)O[C@H]1[C@H]4O[C@@H](COC)[C@]1(COP(O)(=S)O[C@H]1[C@H]5O[C@@H](COC)[C@]1(CO)O[C@H]5n1ccc(=O)[nH]c1=O)O[C@H]4n1cc(C)c(N)nc1=O)O[C@H]3n1ccc(=O)[nH]c1=O)[C@H]2O (stereo partly drawn) | 57.6 | 5 | 25 | –
2 | COC[C@H]1O[C@H]2[C@H](n3cc(C)c(N)nc3=O)O[C@]1(COP(O)(=S)O[C@H]1[C@H]3O[C@H](COC)[C@]1(COP(O)(=S)O[C@H]1C[C@H](n4cc(C)c(=O)[nH]c4=O)O[C@@H]1COP(O)(=S)O[C@H]1[C@@H](O)[C@H](n4cnc5c4N=CNC5N)O[C@@H]1COP(O)(=S)O[C@H]1[C@@H](O)[C@H](n4cnc5c(=O)[nH]c(N)nc54)O[C@@H]1COP(O)(=S)O[C@H]1[C@@H](O)[C@H](n4ccc(N)nc4=O)O[C@@H]1COP(O)(=S)O[C@H]1[C@@H](O)[C@H](n4cnc5c(N)ncnc54)O[C@@H]1COP(O)(=S)O[C@H]1[C@@H](O)[C@H](n4ccc(N)nc4=O)O[C@@H]1COP(O)(=S)O[C@H]1C[C@H](n4cc(C)c(=O)[nH]c4=O)O[C@@H]1COP(O)(=S)O[C@H]1[C@@H](O)[C@H](n4cnc5c(=O)[nH]c(N)nc54)O[C@@H]1COP(O)(=S)O[C@H]1[C@@H](O)[C@H](n4cnc5c(=O)[nH]c(N)nc54)O[C@@H]1COP(O)(=S)O[C@H]1[C@@H](O)[C@H](n4ccc(N)nc4=O)O[C@@H]1COP(O)(=S)O[C@H]1[C@H]4O[C@H](COC)[C@]1(COP(O)(=S)O[C@H]1[C@H]5O[C@H](COC)[C@]1(CO)O[C@H]5n1ccc(=O)[nH]c1=O)O[C@H]4n1cc(C)c(N)nc1=O)O[C@H]3n1ccc(=O)[nH]c1=O)[C@H]2O (stereo partly drawn) | 56.9 | 6 | 29 | –
3 | COC[C@@H]1O[C@H]2[C@H](n3ccc(=O)[nH]c3=O)O[C@]1(COP(O)(=S)O[C@@H]1[C@H]3O[C@H](COC)[C@]1(COP(O)(=S)OC[C@H]1O[C@@H](n4cnc5c(N)ncnc54)[C@H](O)[C@@H]1OP(O)(=S)OC[C@H]1O[C@@H](n4cc(C)c(=O)[nH]c4=O)[C@H](O)[C@@H]1OP(O)(=S)OC[C@H]1O[C@@H](n4cnc5c(=O)[nH]c(N)nc54)[C@H](O)[C@@H]1OP(O)(=S)OC[C@H]1O[C@@H](n4cnc5c(=O)[nH]c(N)nc54)[C@H](O)[C@@H]1OP(O)(=S)OC[C@H]1O[C@@H](n4ccc(N)nc4=O)[C@H](O)[C@@H]1OP(O)(=S)OC[C@H]1O[C@@H](n4cc(C)c(=O)[nH]c4=O)[C@H](O)[C@@H]1OP(O)(=S)OC[C@H]1O[C@@H](n4cnc5c(=O)[nH]c(N)nc54)[C@H](O)[C@@H]1OP(O)(=S)OC[C@H]1O[C@@H](n4ccc(N)nc4=O)[C@H](O)[C@@H]1OP(O)(=S)OC[C@H]1O[C@@H](n4cnc5c(N)ncnc54)[C@H](O)[C@@H]1OP(O)(=S)OC[C@H]1O[C@@H](n4cnc5c(=O)[nH]c(N)nc54)[C@H](O)[C@@H]1OP(O)(=S)OC[C@]14O[C@@H](n5ccc(N)nc5=O)[C@H](O[C@H]1COC)[C@@H]4OP(O)(=S)OC[C@]14O[C@@H](n5ccc(=O)[nH]c5=O)[C@H](O[C@H]1COC)[C@@H]4O)O[C@H]3n1ccc(N)nc1=O)[C@H]2O (stereo partly drawn) | – | – | – | Non-toxic
4 | COC[C@H]1O[C@H]2[C@H](n3ccc(=O)[nH]c3=O)O[C@]1(COP(O)(=S)O[C@H]1[C@H]3O[C@H](COC)[C@]1(COP(O)(=S)OC[C@H]1O[C@@H](n4cnc5c(N)ncnc54)[C@H](O)[C@@H]1OP(O)(=S)OC[C@H]1O[C@@H](n4cc(C)c(=O)[nH]c4=O)[C@H](O)[C@@H]1OP(O)(=S)OC[C@H]1O[C@@H](n4cnc5c(=O)[nH]c(N)nc54)[C@H](O)[C@@H]1OP(O)(=S)OC[C@H]1O[C@@H](n4cnc5c(=O)[nH]c(N)nc54)[C@H](O)[C@@H]1OP(O)(=S)OC[C@H]1O[C@@H](n4ccc(N)nc4=O)[C@H](O)[C@@H]1OP(O)(=S)OC[C@H]1O[C@@H](n4cc(C)c(=O)[nH]c4=O)[C@H](O)[C@@H]1OP(O)(=S)OC[C@H]1O[C@@H](n4cnc5c(=O)[nH]c(N)nc54)[C@H](O)[C@@H]1OP(O)(=S)OC[C@H]1O[C@@H](n4ccc(N)nc4=O)[C@H](O)[C@@H]1OP(O)(=S)OC[C@H]1O[C@@H](n4cnc5c(N)ncnc54)[C@H](O)[C@@H]1OP(O)(=S)OC[C@H]1O[C@@H](n4cnc5c(=O)[nH]c(N)nc54)[C@H](O)[C@@H]1OP(O)(=S)OC[C@]14O[C@@H](n5ccc(N)nc5=O)[C@H](O[C@@H]1COC)[C@@H]4OP(O)(=S)OC[C@]14O[C@@H](n5ccc(=O)[nH]c5=O)[C@H](O[C@@H]1COC)[C@@H]4O)O[C@H]3n1ccc(N)nc1=O)[C@H]2O (stereo partly drawn) | – | – | – | Non-toxic
